Source: ChEMBL document CHEMBL3853277, “Efficient Synthesis of Glaziovianin A Isoflavone Series from Dill and Parsley Extracts and Their in Vitro/in Vivo Antimitotic Activity” (J Nat Prod, 2016)

Columns and labels:
[1] = Growth inhibition of human A549 cells by MTS assay; type: functional, cell-based
Procedure, shortened: (§1)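 Cancer lines grown in their own media with 10% FBS at 37 °C, 5% CO2; 1 × 10^4 cells/well treated 48 h at 0.01−100 μM (DMSO stocks, 0.1% DMSO control), quadruplicate wells. MTS reagent 1−4 h, absorbance 490 nm. IC50 by sigmoidal fitting; mean ± SD of three independent experiments.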

[2] = Growth inhibition of human MDA-MB-231 cells measured after 48 hrs by MTS assay; type: functional, cell-based; details: MDA-MB-231, 48 h; procedure, shortened: as §1
[3] = test system: Paracentrotus lividus; assay: Antimitotic activity against sea urchin Paracentrotus lividus L embryo assessed as induction of embryo spinning; type: functional
Procedure, shortened: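 Hatched free-swimming blastulae (8−9 h postfertilization) exposed to 2-fold decreasing concentrations in seawater, room temperature; DMSO stock diluted 10-fold in 96% EtOH. Observed to four-arm pluteus (34−36 h); spinning on well bottom without forward movement scored as microtubule destabilization; effective threshold concentration, duplicate measurements.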

[4] = test system: Paracentrotus lividus; assay: Antimitotic activity against sea urchin Paracentrotus lividus L embryo assessed as induction of cleavage arrest; type: functional
Procedure, shortened: (§2)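 Gametes collected by intracoelomic 0.5 M KCl injection; fertilized eggs (8−15 min postfertilization) exposed in seawater to 2-fold decreasing concentrations, up to 2000 embryos/mL, room temperature. Stocks 10 mM in DMSO diluted 10-fold in 96% EtOH. Cleavage alteration/arrest scored at 2.5−5.5 h; effective threshold concentration reported, duplicate measurements.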

[5] = Growth inhibition of human A375 cells measured after 48 hrs by MTS assay; type: functional, cell-based; details: A-375, 48 h; procedure, shortened: as §1
[6] = test system: Paracentrotus lividus; assay: Antimitotic activity in sea urchin Paracentrotus lividus L embryo assessed as induction of cleavage alteration; type: functional; procedure, shortened: as §2
[7] = Growth inhibition of human PC3 cells measured after 48 hrs by MTS assay; type: functional, cell-based; details: PC-3, 48 h; procedure, shortened: as §1
[8] = Growth inhibition of human PBMC cells measured after 48 hrs by MTS assay; type: cell-based
Procedure, shortened: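 PBMCs from healthy volunteers by Ficoll-Paque density separation, washed in RPMI 1640, cultured in RPMI 1640 with 10% heat-inactivated FBS at 37 °C, 5% CO2. Seeded 1 × 10^4 cells/well, treated 48 h at 0.01−100 μM, 0.1% DMSO control, quadruplicate wells; MTS read at 490 nm; IC50 by sigmoidal fitting, three experiments.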

[9] = Growth inhibition of human DU145 cells measured after 48 hrs by MTS assay; type: functional, cell-based; details: DU-145, 48 h; procedure, shortened: as §1
[10] = Growth inhibition of human SKOV3 cells measured after 48 hrs by MTS assay; type: functional, cell-based; details: SK-OV-3, 48 h; procedure, shortened: as §1
[11] = Growth inhibition of human HCT116 cells measured after 48 hrs by MTS assay; type: functional, cell-based; details: HCT-116, 48 h; procedure, shortened: as §1
[12] = test system: Paracentrotus lividus; assay: Antimitotic activity against sea urchin Paracentrotus lividus L embryo assessed as induction of tuberculate egg formation; type: functional
Procedure, shortened: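 Fertilized eggs were exposed 8−15 min post-fertilization to 2-fold decreasing concentrations, as a monolayer of up to 2000 embryos/mL in filtered seawater at room temperature. The 10 mM DMSO stock was diluted 10-fold in 96% EtOH. Cleavage alteration or arrest was scored by light microscopy at 2.5−5.5 h post-fertilization, and the effective threshold concentration was recorded from duplicate measurements.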

Compound	IC50 [1] [µM]	IC50 [2] [µM]	EC [3] [µM]	EC [4] [µM]	IC50 [5] [µM]	EC [6] [µM]	IC50 [7] [µM]	IC50 [8] [µM]	IC50 [9] [µM]	IC50 [10] [µM]	IC50 [11] [µM]	EC [12] [µM]
COc1cc2occ(-c3cc(OC)c(OC)c(OC)c3OC)c(=O)c2cc1OC	> 10	> 10	>4	>4	> 10	>4	> 10	> 10	> 10	> 10	> 10	
COc1ccc(-c2coc3cc(OC)c(OC)cc3c2=O)cc1	> 10	> 10	>5		> 10	0.2	> 10	> 10	> 10	> 10	> 10	1
COc1ccc(-c2coc3cc(OC)c(OC)cc3c2=O)cc1OC	> 10	> 10	>4	>4	> 10	4	> 10	> 10	> 10	> 10	> 10	
COc1ccc(-c2coc3c(OC)c(OC)c(OC)cc3c2=O)cc1OC			>4	>4		4						
COc1cc2occ(-c3cc(OC)c4c(c3)OCO4)c(=O)c2cc1OC	> 10	> 10	>5		6.1	0.1	> 10	> 10	> 10	> 10	> 10	1
COc1ccc(-c2coc3c(OC)c4c(c(OC)c3c2=O)OCO4)cc1OC	> 10	> 10	>4	>4	> 10	>4	> 10	> 10	> 10	> 10	> 10	
COc1cc2occ(-c3cc(OC)c(OC)c(OC)c3)c(=O)c2cc1OC	> 10	> 10	>5		3.2	0.2	5.1	> 10	4.9	4.3	2.8	1
COc1cc2occ(-c3cc4c(c(OC)c3OC)OCO4)c(=O)c2cc1OC	> 10	7.1	>5		1.7	0.5	7.3	> 10	6.4	> 10	3.4	5
COc1cccc(-c2coc3cc(OC)c(OC)cc3c2=O)c1	> 10	> 10	>5	>4	> 10	2	> 10	> 10	> 10	> 10	> 10	
COc1ccc(-c2coc3cc(OC)c(O)cc3c2=O)cc1			>5			1						4
COc1ccc(-c2coc3cc(OC)c(OC)c(OC)c3c2=O)cc1			>4	>4		>4						
COc1ccc(/C=C\c2cc(OC)c(OC)c(OC)c2)cc1OP(=O)([O-])[O-].[Na+].[Na+] [FOSBRETABULIN DISODIUM]	0.0234	0.0028	0.05	0.01	0.0016	0.005	0.0062	0.17	0.0014	0.0077	0.0016	
COc1cc2occ(-c3cc(OC)c4c(c3OC)OCO4)c(=O)c2cc1OC [GLAZIOVIANIN A]	1.1	2.2	4	0.5	0.27	0.05	0.83	> 10	0.87	0.43	0.69	
